Measurements: publication PMC12783166 (Clinical Pharmacokinetics, 2025)
Several values for one entry are separate records, joined by “and”; a condition that tells them apart may be missing. Equal entries are not always repeated. Entries after “also recorded” stand apart in the source; their conditions may differ.

Legend:
OATP1B1 = details: cited from earlier work
OATP1B3 = details: cited from earlier work
[1] = tested on: calcitonin gene-related peptide receptor; details: plasma concentration threshold; cited from earlier work
[2] = Phase 2 population PK model; type: in vivo, human; details: Phase 2 Model
BCRP = details: cited from earlier work
P-gp = details: cited from earlier work
[3] = Phase 3 population PK model; type: in vivo, human
In short: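 Nonlinear mixed-effects model fitted by FOCE with interaction to pooled plasma and dried-blood-spot LC-MS/MS concentrations from 12 phase 1, 1 phase 2b/3 and 1 phase 3 study (healthy participants and migraine patients, single/multiple oral doses). Plasma LLOQ 0.1 or 1.0 ng/mL, DBS 2.5 ng/mL. Below-LLOQ samples and |CWRES| > 6 excluded. Log-normal IIV. Covariates added stepwise (ΔOFV 6.63, P < 0.01).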

[4] = Covariate evaluation of model-predicted 60 mg steady-state exposures; type: in vivo, human
In short: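 Final population model predicted steady-state AUC24 and Cmax for 60 mg once daily in EM phase 2b/3, EM phase 3 and CM phase 3 patients. Covariates included renal function, age, sex, weight, race and comedication with BCRP inhibitors, BCRP substrates or statins. Each subgroup is given as a geometric mean ratio with 95% CI against its reference group.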

[5] = cited from earlier work
OAT1 = details: cited from earlier work
[6] = tested on: cytochrome P450 3A4 (CYP3A4); details: cited from earlier work
[7] = Phase 1 population PK model; type: in vivo, human; details: Phase 1 Model
[8] = Phase 3 Model, fractional covariate effect
[9] = Phase 3 Model, multiple rifampin doses and a single atogepant dose
[10] = Phase 3 Model, proportional residual error
[11] = Phase 3 Model, single-dose atogepant and single-dose rifampin
[12] = model-predicted steady state, 60 mg daily
[13] = oral administration of a 60-mg dose

Blood-plasma ratio [2]: 0.567
Lag time [ALAG (h)] [2]: 0.298 h
Effect of solution on ALAG ([2]; fractional covariate effect): −0.191
Effect of solution on Frel ([2]; fractional covariate effect): −0.547
Apparent clearance healthy participants [CL/F (L/h)] ([2]; healthy participants): 18.2 L/h
Absorption rate constant [ka (/h)] ([2]; healthy participants and EM patients): 1.31 h⁻¹
Apparent clearance patients [CL/F (L/h)] ([2]; patients): 18.2 L/h
Exponential effect of dose on Frel ([2]; power exponent): 0.163
Exponential effect of dose on ka ([2]; power exponent): −0.252
σprop ([2]; proportional residual error): 0.339
σprop (study CGP-MD-01) ([2]; proportional residual error): 0.572
σprop (study CGP-PK-02) ([2]; proportional residual error): 0.252
ω^2CL/F ([2]; variance of IIV): 0.0724
ω^2Q/F ([2]; variance of IIV): 0.550
ω^2ka ([2]; variance of IIV): 0.683
ω^2IOVFrel ([2]; variance of IOV): 0.228
Blood concentrations as percentage of those in plasma ([3]; Phase 3 Model): 57.3%
Blood-plasma ratio ([3]; Phase 3 Model): 0.573
Effect of concomitant statins on CL/F and Frel ([3]; Phase 3 Model): not found to have a significant effect
Fraction zero-order absorption (Fk0) ([3]; Phase 3 Model): 0.693
Frel at the 60-mg dose compared with the 10-mg dose ([3]; Phase 3 Model): approximately 1.24 fold
Higher Frel with coadministration of itraconazole ([3]; Phase 3 Model): 1.95 fold
IIV on CL/F ([3]; Phase 3 Model): 15.6 % CV
IIV on Frel ([3]; Phase 3 Model): 48.4 % CV
IIV on Q/F ([3]; Phase 3 Model): 68.6 % CV
IIV on Tk0 ([3]; Phase 3 Model): 40.4 % CV
IIV on V2/F ([3]; Phase 3 Model): 77.5 % CV
IOV on Frel ([3]; Phase 3 Model): 19.3 % CV
Duration zero-order absorption [Tk0 (h)] ([3]; Phase 3 Model, 60 mg reference dose): 0.908 h
Residual variability error term ([3]; Phase 3 Model, CGP-PK-02): 22.8 % CV
Residual variability error term ([3]; Phase 3 Model, EM phase 2b/3 study): 58.5 % CV
Lower CL/F with coadministration of quinidine ([3]; Phase 3 Model, P-gp inhibitor): 28.5%
Residual variability error term ([3]; Phase 3 Model, all phase 1 studies except CGP-PK-02): 30.7 % CV
CovQ/F,V2/F ([3]; Phase 3 Model, covariance of IIV): 0.422
Food effect on ALAG [3, 8]: 0.672
Itraconazole effect on Frel [3, 8]: 0.949
Rifampin effect on Frel after first dose [3, 8]: 1.42
Rifampin effect on Frel following multiple doses [3, 8]: −0.248
Apparent clearance healthy participants [CL/F (L/h)] ([3]; Phase 3 Model, healthy participants): 22.9 L/h
Absorption lag time following a high-fat meal ([3]; Phase 3 Model, high-fat meal): 0.46 h
Decrease of Frel with multiple rifampin doses [3, 9]: 24.8%
Increase of CL/F with multiple rifampin doses [3, 9]: 1.82 fold
Apparent clearance patients [CL/F (L/h)] ([3]; Phase 3 Model, patients with EM): 17.4 L/h
CL/F lower in patients than in healthy participants ([3]; Phase 3 Model, patients with EM vs healthy participants): 23.7%
Residual variability error term ([3]; Phase 3 Model, phase 3 studies): 49.1 % CV
Exponential dose effect on Frel ([3]; Phase 3 Model, power exponent, dose/60 mg): 0.119
σprop [3, 10]: 0.307
σprop (ADVANCE and PROGRESS studies) [3, 10]: 0.491
σprop (study CGP-MD-01) [3, 10]: 0.585
σprop (study CGP-PK-02) [3, 10]: 0.228
Lower CL/F with severe hepatic impairment ([3]; Phase 3 Model, relative to normal liver function or mild or moderate hepatic impairment): 36.6%
Higher Frel with single-dose rifampin [3, 11]: 2.4 fold
Lower CL/F with single-dose rifampin [3, 11]: ~ 13% and 12.8%
Lower CL/F with coadministration of itraconazole ([3]; Phase 3 Model, strong CYP3A4 inhibitor): 66.2%
ω^2CL/F ([3]; Phase 3 Model, variance of IIV): 0.0243
ω^2Frel ([3]; Phase 3 Model, variance of IIV): 0.234
ω^2Q/F ([3]; Phase 3 Model, variance of IIV): 0.471
ω^2V2/F ([3]; Phase 3 Model, variance of IIV): 0.601
ω^2tk0 ([3]; Phase 3 Model, variance of IIV): 0.163
ω^2IOVFrel ([3]; Phase 3 Model, variance of IOV): 0.0373
Lag time [ALAG (h)] ([3]; Phase 3 Model, without food): 0.276 h
Vd/F ([3]; human, plasma, oral): 86.1 L
Effect of mild or moderate renal impairment on atogepant PK ([4]; model-predicted): no clinically relevant effect
Change of Cmax with BCRP inhibitors [4, 12]: No change; also recorded: no impact
Decrease of AUC24 with use of BCRP inhibitors [4, 12]: 1%
Decrease of AUC24 with use of BCRP substrates [4, 12]: 3%
Decrease of Cmax with use of BCRP substrates [4, 12]: 3%
Increase of AUC24 with use of statins [4, 12]: 14%
Increase of Cmax with use of statins [4, 12]: 13%
Famotidine pre-treatment on Frel ([7]; fractional covariate effect): −0.15
Famotidine pre-treatment on ka ([7]; fractional covariate effect): −0.51
Formulation 2 tablet effect on ka ([7]; fractional covariate effect): −0.44
Formulation 2 tablet on Frel ([7]; fractional covariate effect): −0.17
Formulation 4 tablet effect on ka ([7]; fractional covariate effect): −0.42
Oral solution on Frel ([7]; fractional covariate effect): −0.67
Absorption rate constant [ka (/h)] ([7]; healthy participants): 2.44 h⁻¹
Apparent clearance healthy participants [CL/F (L/h)] ([7]; healthy participants): 19.82 L/h
Lag time [ALAG (h)] ([7]; healthy participants): 0.30 h
Exponential dose effect on ka ([7]; power exponent): −0.41
σprop ([7]; proportional residual error): 0.12
ω^2CL/F ([7]; variance of IIV): 0.151
ω^2Q/F ([7]; variance of IIV): 0.197
ω^2V1/F ([7]; variance of IIV): 0.136
ω^2V2/F ([7]; variance of IIV): 0.422
ω^2ka ([7]; variance of IIV): 0.537
Compound: C[C@@H]1[C@H](c2c(F)ccc(F)c2F)C[C@H](NC(=O)c2cnc3c(c2)C[C@@]2(C3)C(=O)Nc3ncccc32)C(=O)N1CC(F)(F)F [atogepant, Atogepant]
Transporter substrate status (OATP1B1): substrate
Transporter substrate status (OATP1B3): substrate
EC90 (effective concentration that results in 90% inhibition of the CGRP receptor) [1]: 8.4 ng/mL
Transporter substrate status (BCRP): substrate
Transporter substrate status (P-gp): substrate
Exponential weight effect on V1/F ([3]; Phase 3 Model, power exponent, body weight/76.8 kg): 0.411
Effect of age, BCRP inhibitors, BCRP substrates, statins, body weight, race, renal function and sex on steady-state AUC24 and Cmax ([4]; model-predicted, 60 mg daily, compared with reference groups): < 20%
Area under the concentration–time curve (AUC) ([5]; 60-mg dose): ~ 3470 ng h/mL
Dose proportionality of PK [5]: dose-proportional up to a 300-mg single dose and multiple doses of 170 mg/day
Food effect [5]: no clinically significant food effect
Half-life (t1/2) [5]: ~ 11 h
Accumulation ([5]; multiple doses): no accumulation
Maximum plasma concentration (Cmax) [5, 13]: ~ 740 ng/mL
Time to achieve a pharmacologically effective concentration [5, 13]: ≤ 30 min
Transporter substrate status (OAT1): substrate
Metabolizing enzyme [6]: primarily metabolized by cytochrome P450 3A4 (CYP3A4)
